Assay results from ChEMBL document CHEMBL2034823, “Synthesis and antiviral activity of certain second generation methylenecyclopropane nucleosides” (Bioorg Med Chem, 2012).

Experiments:
Human gammaherpesvirus 8 = assay: Antiviral activity against HHV-8 infected in human BCBL1 cells assessed as reduction in viral DNA after 7 days by qPCR analysis; assay type: functional, organism-based; conditions: Human gammaherpesvirus 8, BCBL1, 168 h
Outline: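 BCBL1 cells kept in RPMI 1640 with 10% FBS, penicillin, gentamycin and L-glutamine. Lytic infection induced with phorbol 12-myristate 13-acetate, then cells added to triplicate compound dilutions. Incubation 7 days at 37 °C in humidified CO2. EC50 is the concentration halving viral DNA accumulation.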

Human alphaherpesvirus 1 = assay: Antiviral activity against HSV-1 infected in human HFF cells assessed as reduction in cytopathic effect after 3 days by crystal violet staining; assay type: functional, organism-based; conditions: Human alphaherpesvirus 1, HFF, 72 h
Outline: (§1)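 Compound diluted over HFF monolayers, then HSV-1 (E-377) or HSV-2 (MS) added at MOI about 0.01 PFU/cell. Held 3 days in humidified 5% CO2. Stained 4 h with 0.1% crystal violet in formalin, rinsed, dried 24 h, and absorbance read at 595 nm. EC50 is 50% CPE reduction. Duplicate wells.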

Human alphaherpesvirus 3 = assay: Antiviral activity against VZV infected in human HFF cells assessed as reduction in cytopathic effect after 7 days by crystal violet staining; assay type: functional, organism-based; conditions: Human alphaherpesvirus 3, HFF, 168 h
[1] = Antiviral activity against HHV-6A infected in human HSB2 cells assessed as reduction in viral DNA after 7 days by hybridization assay; assay type: functional, cell-based, Human herpesvirus 6A; conditions: Human betaherpesvirus 6A, HSB2, 168 h
Outline: (§2)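 Compound serially diluted in medium. Uninfected HSB-2 cells were infected with HHV-6A (GS)-infected HSB-2 cells, and Molt-3 cells with HHV-6B (Z29)-infected Molt-3 cells. Incubation 7 days at 37 °C. Lysis in 4.5 M NaCl/1.2 M NaOH, then transfer to nylon membrane. Viral DNA quantified by digoxigenin-probe hybridization and EC50 calculated. Duplicate wells.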

Human betaherpesvirus 5 = assay: Antiviral activity against HCMV infected in human HFF cells assessed as reduction in cytopathic effect after 8 days by plaque reduction assay; assay type: functional, organism-based; conditions: Human betaherpesvirus 5, HFF, 192 h
Outline: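 HFF monolayers seeded 2 days ahead and infected with AD169 at about 30 plaques per well, with 1 h adsorption. Compound was then added in MEM with 2% FBS, L-glutamine, penicillin, gentamycin and pooled human gamma globulin. After 8 days, neutral red stain and plaque counts by stereomicroscope. EC50 interpolated. Duplicate wells.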

Human alphaherpesvirus 2 = assay: Antiviral activity against HSV-2 infected in human HFF cells assessed as reduction in cytopathic effect after 3 days by crystal violet staining; assay type: functional, organism-based; conditions: Human alphaherpesvirus 2, HFF, 72 h; outline: as §1
[2] = Cytotoxicity against human Akata cells after 7 days by Cell-Titer Glo assay; assay type: cell-based
Outline: (§3)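 Uninfected Akata, BCBL1, HSB-2 or MOLT-3 cells incubated with compound for seven days under the matching antiviral-assay conditions. CellTiter-Glo added and luminescence read. CC50 is the concentration reducing cell number by 50%.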

[3] = Cytotoxicity against human BCBL1 cells after 7 days by Cell-Titer Glo assay; assay type: cell-based; outline: as §3
Human gammaherpesvirus 4 = assay: Antiviral activity against EBV Akata infected in human Akata cells assessed as reduction in viral DNA after 72 hrs by hybridization assay; assay type: functional, organism-based; conditions: human gammaherpesvirus 4, Akata
Outline: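 Akata cells kept in RPMI 1640 with 10% FBS, L-glutamine, penicillin and gentamicin. Latent infection was switched to productive by adding goat anti-human IgG, and cells were seeded into compound dilutions made in growth medium. After 72 h the DNA was denatured and blotted onto nylon membrane. Viral DNA was measured with a digoxigenin-labeled probe plus anti-hapten antibody. EC50 is the concentration halving viral DNA. Duplicate wells.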

[4] = Cytotoxicity against human HFF cells after 3 to 8 days by crystal voilet staining; assay type: cell-based
Outline: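 Uninfected HFF cells exposed to the same concentrations as in the CPE assays (3 days for HSV, 7 for VZV, […]). Stained with crystal violet. CC50 is the concentration reducing cell number by 50%. Duplicate wells.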

[5] = Cytotoxicity against human HSB2 cells after 7 days by Cell-Titer Glo assay; assay type: cell-based, CCRF-HSB-2; outline: as §3
[6] = Cytotoxicity against human MOLT3 cells after 7 days by Cell-Titer Glo assay; assay type: cell-based, MOLT-3; outline: as §3
[7] = Antiviral activity against HHV-6B infected in human Molt3 cells assessed as reduction in viral DNA after 7 days by hybridization assay; assay type: functional, cell-based, Human herpesvirus 6B; conditions: Human betaherpesvirus 6B, MOLT-3, 168 h; outline: as §2

Row | Compound | IC50 (Human gammaherpesvirus 8) [µM] | IC50 (Human alphaherpesvirus 1) [µM] | IC50 (Human alphaherpesvirus 3) [µM] | IC50 [1] [µM] | IC50 (Human betaherpesvirus 5) [µM] | IC50 (Human alphaherpesvirus 2) [µM] | CC50 at 168 h [2] [µM] | CC50 at 168 h [3] [µM] | IC50 (Human gammaherpesvirus 4) [µM] | CC50 [4] [µM] | CC50 at 168 h [5] [µM] | CC50 at 168 h [6] [µM] | IC50 [7] [µM]
1 | CCCCCCCCOc1nc(N)nc2c1ncn2/C=C1/CC1(CO)CO | > 20 | > 300 | > 100 | > 20 | 29 | > 300 | > 20 | > 20 | 13 | > 300 | > 20 | > 20 | 11.5
2 | Nc1nc(OCC(F)(F)F)c2ncn(/C=C3/CC3(CO)CO)c2n1 | 19 | > 300 | > 300 | > 20 | 5.6 | > 300 | > 20 | > 20 | 1.4 | > 300 | > 20 | > 20 | 8.9
3 | COCCOc1nc(N)nc2c1ncn2/C=C1/CC1(CO)CO | > 20 | > 300 | 13.9 | > 20 | 17 | > 300 | > 20 | > 20 | 20 | > 300 | > 20 | > 20 | > 20
4 | Nc1nc(OCc2ccccc2)c2ncn(/C=C3/CC3(CO)CO)c2n1 | > 20 | > 300 | 53 | > 20 | 45 | > 300 | > 20 | > 20 | > 20 | > 300 | > 20 | > 20 | > 20
5 | CSc1nc(N)nc2c1ncn2/C=C1/CC1(CO)CO | > 20 | > 300 | > 60 | > 100 | > 50 | > 300 | > 20 | > 20 | 11.4 | > 300 | > 100 | > 20 | 11.6
6 | CCCSc1nc(N)nc2c1ncn2/C=C1/CC1(CO)CO | > 20 | > 300 | > 300 | 63 | 42 | > 300 | > 20 | > 20 | > 20 | > 300 | 98 | > 20 | 14.3
7 | CC(C)Sc1nc(N)nc2c1ncn2/C=C1/CC1(CO)CO | > 20 | > 300 | > 60 | 70 | 4 | > 300 | > 20 | > 20 | 3.1 | > 300 | 94 | > 20 | 7.5
8 | CCCCSc1nc(N)nc2c1ncn2/C=C1/CC1(CO)CO | > 20 | > 300 | > 300 | 75 | > 50 | > 300 | > 20 | > 20 | 2.5 | > 300 | 89 | > 20 | 7
9 | Nc1nc(SC2CCCC2)c2ncn(/C=C3/CC3(CO)CO)c2n1 | > 20 | > 300 | > 300 | 35 | > 50 | > 300 | > 20 | > 20 | 0.9 | > 300 | 91 | > 20 | 9.9
10 | CCCCCCSc1nc(N)nc2c1ncn2/C=C1/CC1(CO)CO | > 20 | > 300 | > 300 | > 20 | > 50 | > 300 | > 20 | > 20 | 7.1 | > 300 | 60 | > 20 | 5.4
11 | CCCCCCCCSc1nc(N)nc2c1ncn2/C=C1/CC1(CO)CO | > 20 | > 300 | > 60 | > 20 | 20 | > 300 | > 20 | > 20 | > 20 | > 300 | 60 | > 20 | 11
12 | Nc1nc(SCc2ccccc2)c2ncn(/C=C3/CC3(CO)CO)c2n1 | > 20 | > 300 | > 60 | 88 | > 50 | > 300 | > 20 | > 20 | 3.1 | > 300 | > 100 | > 20 | > 20
13 | Nc1nc(N)c2nc[nH]c2n1 [2,6-DIAMINOPURINE] | 30 | > 300 | > 300 | > 20 | > 300 | > 300 | > 20 | 67 | 11 | > 300 | > 20 | > 20 | 16
14 | Nc1nc2c(ncn2/C=C2/CC2(CO)CO)c(=O)[nH]1 [FILOCICLOVIR] | 3 | > 100 | > 100 | 1.3 | 1.4 | > 100 | > 20 | > 20 | 45 | > 300 | > 20 | > 20 | 8
